Measurements published in the EternaBench riboswitch data.

Test system: MS2 coat protein
Experiment: apparent Kd, MS2 coat protein; higher = weaker binding; RNA-MaP array; FMN 200 µM where present
How it was run: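 In 100 mM Tris-HCl pH 7.5, 80 mM KCl, 4 mM MgCl2, BSA, DTT, yeast tRNA and Tween-20, SNAP-549-labelled MS2 coat protein was titrated from 0.7 or 1.5 nM, doubling to 3 µM, over designs transcribed by stalled E. coli RNA polymerase on Illumina sequencing-chip clusters. This was done first without ligand, then with ligand held constant. After green signal was normalised to red-channel RNA signal and control-cluster median Fmax, the apparent Kd was taken as the median of filtered per-cluster binding-curve fits.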

[1] = designed as: OFF switch for flavin mononucleotide, no ligand
[2] = ligand present: flavin mononucleotide, designed as: OFF switch for flavin mononucleotide
[3] = designed as: ON switch for flavin mononucleotide, no ligand
[4] = ligand present: flavin mononucleotide, designed as: ON switch for flavin mononucleotide

Row | Sequence | apparent Kd [1] | apparent Kd [2] | apparent Kd [3] | apparent Kd [4]
1 | GAUCGGUGAGGAUAUACAUUUUAGCUCCUCGUAAAGCCAUGACAUGAGGAUCACCCAUGUAGAAGGUAUUGUGU | 22.3 nM | 20 nM | – | –
2 | AGUAACAGAGGAUAUACUGUUUUAUGUGUUUAUUGUUUUGAACAUGAGGAUCACCCAUGUAGAAGGCUGAAUAA | 23.3 nM | 20.9 nM | – | –
3 | UAUAUUUUUAUAGGAUAUGGAUAUGAUGCAUAUCCAGAAGGGUGAAUAUAAUAUUUUCUGUACAUGAGGAUCACCCAUGUUUAG | – | – | 116 nM | 46.9 nM
4 | CCAGAGACAUAAGGAUAUCGAGUGGAUAACACUCGAGAAGGUAUGUGAAAACAUGAGGAUCACCCAUGUGAUCAAUACUCUGGA | – | – | 20.1 nM | 20.4 nM
5 | UGAGCGACCACAGGAUAUACUCGGGAAGACCAAGUAGAAGGGUGGAAGAGCGUGCAGUGACAUGAGGAUCACCCAUGUGGUUGU | – | – | 143 nM | 97.3 nM
6 | GCGAUUUUGUAAGGAUAUACACGAGUUUUAAGUGUAGAAGGUACUUACAUGAGGAUCACCCAUGUAUAAAUGUAUAAUAGUCGC | – | – | 9.11 nM | 7.51 nM
7 | AUAUAGGCCCAGAAGGUGCCAGCGAGAGCUGCACAUGAGGAUCACCCAUGUUGUCGGUGACGACGCAAGGAUAUGGGCCUAUAU | – | – | 24.8 nM | 7.13 nM
8 | CUCGGACAUGAGGAUCACCCAUGUGAGGAUAUGAUGCGAUCGUCGAAAGACGAUAGCAUCAGAAGGUACAAAUG | 52 nM | 42.9 nM | – | –
9 | GCGAUUUUGUAGAAGGUACGUUAUAAGACAAUGUAAGGAUAUACUGACAUGAGGAUCACCCAUGUAUAAUUAGUUUACAGUCGC | – | – | 7.74 nM | 5.91 nM
10 | AUAUGGGCUAACAUGAGGAUCACCCAUGUGUUAUACUUAAUAUAGGAUAUGUUUAUACUUUUUGGGCAGAAGGAUGGCCCAUAU | – | – | 67.9 nM | 68.7 nM
11 | ACAUCACAUGAGGAUCACCCAUGUCAGGAUAUCGACUGAACAGCUUCGGCUGUUCAGUCGAGAAGGGACAAUUA | 66.5 nM | 131 nM | – | –
12 | AGAAACUACGAGAAGGACAUAUGGUACUUCAGAUACAUGAGGAUCACCCAUGUAGGAUAUCGUAGUUUCAGGAUCGUGAGAUCA | 9.58 nM | 42.6 nM | – | –
13 | AGCAUGUGAGGAUAUGCGGACUCCGGUAAAUCUGAAGUCCAGUAGAAGGCACAUGAGGAUCACCCAUGUGAGAU | 43 nM | 110 nM | – | –
14 | UGAUCGAGAGAUCUUAGAUUCUGGUAGGAUAUGCAACAGUUGCGCUUUACAUGAGGAUCACCCAUGUAGAAGGACUAGAGUCUA | 5.86 nM | 6.1 nM | – | –
15 | GCCUAACAUGAGGAUCACCCAUGUAGUGGGUUGUUAGGAUAUGGGCGGCGUAACGCUGCACCAGAAGGAAUAGAAG | – | – | 865 nM | 504 nM
16 | GUGACGAAUGUAGGAUAUGCUGAGGAUAACUCAGCAGAAGGACAUGAGGAUCACCCAUGUCAUCCUAAUAAUAAAUAACGUCAC | 14.8 nM | 18.8 nM | – | –
17 | CAAAGGACAGGAUAUGCGAGGGAGCCCGUGCAGGUCGCCCAACAUGAGGAUCACCCAUGUAGAAGGGUCAAAAC | 32.8 nM | 25.8 nM | – | –
18 | GUGAAGUAAGGAUAUACAUGAGGAUCACCCAUGUAAGGGAAGGUGAUGGGAGUAGAUAGUAGAAGGUACGAGGA | 120 nM | 81.9 nM | – | –
19 | AUUAUUAAAGUGAGGAUAUCUAGAGCCUCGGCUCUAGAGAAGGCACAUGAGGAUCACCCAUGUCUCAAUUAUUA | 19.1 nM | 56.1 nM | – | –
20 | CGGGCCGUCUACAUGAGGAUCACCCAUGUGACGGAAGUAACACAGGAUAUCCUCUAAUUGUAGACGGAGAAGGGUGGCCCGAAU | – | – | 28.9 nM | 159 nM
21 | UGUUGAUAGCAGAAGGACAUGAGGAUCACCCAUGUAAGGUUACAAAUACAUGUAGGAUAUGCUAUUGACUAAGAGUGAGCGUUC | 43.4 nM | 565 nM | – | –
22 | AAUAAACGCACAGGAUAUAGCAUCGACGUUGAGAACUUAAAGACGUCGAUGCUAGAAGGGUGAAAACAUGAGGAUCACCCAUGU | – | – | 87.6 nM | 18.7 nM
23 | AUACACUAAGUGAGGAUAUCGAUUUCUUUAAGGAUCGAGAAGGCACAUGAGGAUCACCCAUGUUUGACGUGAAU | 34.4 nM | 75.8 nM | – | –
24 | AUGUAGUGCGAAGGAUAUGCGACUGCCUCGGCCGCAGAAGGUCGCACAUGAGGAUCACCCAUGUGCGGUGCAAAGAGUGGUUCU | 111 nM | 76.3 nM | – | –
25 | GGGCUGUCAGGAUAUGGGUCUGGGUCUGAAAGGGCUCGGGCUCAGAAGGGACAUGAGGAUCACCCAUGUGGCCC | 35.2 nM | 36.4 nM | – | –
26 | UGAUAGGACAGAGGAUAUACCGAUAGGAUCUACUAUCGAAGAAUCCUCACAUGAGGAUCACCCAUGUAGAAGGCUGUCCUAUCU | 41.6 nM | 678 nM | – | –
27 | UAGUUAUUCACAGGAUAUCGCCUCUUAUUACAUGAGGAUCACCCAUGUUUACUUAGUUACAUGUUCGAGAAGGGUGUAGCCGUU | 491 nM | 554 nM | – | –
28 | GUACCAUAUGAGAAGGCGAUCAUGAAACAUGAUCGAGGAUAUCAUGAAAACAUGAGGAUCACCCAUGUAUGGGUAUUAAGGUAC | – | – | 61.4 nM | 23.7 nM

Row | Sequence | apparent Kd [1] | apparent Kd [2] | apparent Kd [3] | apparent Kd [4]
29 | AAUUUAAUACAUGAGGAUCACCCAUGUAAAUUAAUUAAGAUCAAGGAUAUCAGCUCGUUUAGAGCUGAGAAGGUGAUCACAUGU | – | – | 343 nM | 97 nM
30 | GACGAACAUGAGGAUCACCCAUGUAAAGACGUACAAGGAUAUGUGUGGAAACCGUACUAUACAGAAGGUGUCUGUC | – | – | 53.5 nM | 25.5 nM
31 | CGAUCGUUGCAGAAGGUUAAAUAAUUAUCUACAUGUUUUACAUGAGGAUCACCCAUGUUUAUGUUGAAGGAUAUGCAAGGGUCG | 8.02 nM | 8.09 nM | – | –
32 | GCGUGUUGAGGAUAUACGAACAUGUCGCCAGAUGUCAUGGUACAUGAGGAUCACCCAUGUAGAAGGUGGUACGC | 263 nM | 336 nM | – | –
33 | GCCAGUUAUGUAGGAUAUGCGCGGCGAGCCUGUGCAGAAGGACAUGAGGAUCACCCAUGUGUUGCGGUCUGAGUACUGAUCGCU | 30 nM | 221 nM | – | –
34 | GGUUGUCAUAGUCAUCCUUAACGAACAUGAGGAUCACCCAUGUAGGAUAUGCUACUCAAAGAGUAGCAGAAGGGCGUGUGUCUU | 56.6 nM | 62.9 nM | – | –
35 | CUUCGUAUAGAGGAUAUAGGAUACCUCGGUGUCCUAGAAGGCUGUACAUGAGGAUCACCCAUGUACUUCAGAUC | 11.6 nM | 16 nM | – | –
36 | UUGUUGUAUGUAGGAUAUGCAUAUUAUUAUUAUGCAGAAGGACAUGAGGAUCACCCAUGUAUAUUAUUAUUAUAUGUUAUAUAU | 26 nM | 34.2 nM | – | –
37 | AAACAUGUCCGAGGAUAUCUGGAAACAUUUUCAAGAGAAGGCGGACAUGAGGAUCACCCAUGUCUCUCCUCAUCAACUACAAAU | 21.2 nM | 181 nM | – | –
38 | GGAUGACAAAGUCAUCCAAUUCGAACAUGAGGAUCACCCAUGUAGGAUAUGCUUCUCAAAGAGAAGCAGAAGGACAUGUGCUUU | 32.8 nM | 182 nM | – | –
39 | AUCAGCUCGUCAGGAUAUACGACACUGCGUCAGCAGUGUGGUAAGAUCACAUGAGGAUCACCCAUGUAGAAGGGACGAGCUGAU | 6.87 nM | 28.1 nM | – | –
40 | ACUAUACGAGGAUAUACUGUCAGUACUCAGAGAUUAAUGUGACAUGAGGAUCACCCAUGUAGAAGGCGUUUACU | 31.9 nM | 35.3 nM | – | –
41 | GGUGAAUGAACAUGAGGAUCACCCAUGUACAGGAAACUGAAUGAGGAUAUCCAUAGCAAAGCUAUGGAGAAGGUAUGGGUCACC | – | – | 40.5 nM | 44.9 nM
42 | AUCAGCUCGUCAGGAUAUACGUCGUGGUAAGAUCACAUGAGGAUCACCCAUGUAGAAGGGACGAGCUGAUAAGCACGAAAGUGC | 745 nM | 47.1 nM | – | –
43 | GUUAGUUAAGGAUAUACAGGGAGCCGCGGCGUCUCGCCGCAACAUGAGGAUCACCCAUGUAGAAGGUGGCCAUU | 150 nM | 119 nM | – | –
44 | GACUGCCGAGGAUAUACAUGAGGAUCACCCAUGUGCUUCAGCAUUUUUUGAUGCAUGGGUAGAAGGCGGUAGUU | 453 nM | 326 nM | – | –
45 | AACAUUCUAUCUCAGGAUAUCAUGUCAAAGACAUGAGGAUCACCCAUGUACCAGGAAACUGGUUAUGAGAAGGGAGAUAGAAUGA | – | – | 1220 nM | 227 nM
46 | UGUCGGAGCAGAGGAUAUUACAUGAGGAUCACCCAUGUAUGAACCAAUAGCUGGAAACAGCAAUGUAAGAAGGCUGCUCGGACA | 12.6 nM | 187 nM | – | –
47 | CCAUGGUGGGCAGGAUAUCGUCCAGCUUGCGGACGAGAAGGGCUAGAACAUGAGGAUCACCCAUGUGAAAAGCGGGUUGUCCAA | 27.8 nM | 145 nM | – | –
48 | ACAUGAGGAUCACCCAUGUGUACAUAGGAUAUUGAUGAUUAUGGUUUAAGAAAAGUAAUUGCCCACAAGAAGGAUGCCUCAUCU | – | – | 36.5 nM | 27.7 nM
49 | CAUUAAUUCAUUAUAGUAAUUAUACAGGAUAUGUAACAUGAGGAUCACCCAUGUAUUCUUGGUAAACAGAAGGGUAUUACAAGU | 13.7 nM | 12.8 nM | – | –
50 | UGAAAUCAUGUAGGAUAUGCAUGGCGAAGCUACGCAGAAGGACAUGAGGAUCACCCAUGUUCUGGCUACCGGAUACGGUGGCAA | 22 nM | 105 nM | – | –
51 | GCACUGGAUGUAGGAUAUCAGGACGAUAAGUCCUGAGAAGGACAUGAGGAUCACCCAUGUACACAAAACCAGUGCUAUAAUAUA | 13.7 nM | 18.8 nM | – | –
52 | AAGUCGAGUGUGAGGAUAUUGACCGGACGACCCAUCGAGAAGGCACAUGAGGAUCACCCAUGUGAUUCAGCUCA | 17 nM | 23 nM | – | –
53 | CGUCCUUAGUGAGGAUAUCAGAAAAUACGGAAAUGAGAAGGCACAUGAGGAUCACCCAUGUAAAUAACGGCCGGUCUUGGCAGC | 7.96 nM | 21.6 nM | – | –
54 | GGAUAGGACAGAGGAUAUACGUGCUAGAGAUAGUAGCAAAAUUUCCUCACAUGAGGAUCACCCAUGUAGAAGGCUGUCCUAUCG | 19.6 nM | 365 nM | – | –
55 | GUCAGCUCGUGAGGAUAUAUAACACUGCUUCGGCAGUGUAUUAAGAUCACAUGAGGAUCACCCAUGUAGAAGGCACGAGCUGAU | 5.04 nM | 8.94 nM | – | –
